The source of these data is ChEMBL document CHEMBL3085766, “Synthesis, ex vivo and in silico studies of 3-cyano-2-pyridone derivatives with vasorelaxant activity” (Eur J Med Chem, 2013).

Experiment [1] concerns Aorta. In words: Vasorelaxant activity in rat endothelium-intact thoracic aortic ring assessed as inhibition of noradrenaline-induced contraction. Format: functional, tissue-based. An outline of the steps: (§1)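 Isometric tension of isolated rat thoracic aorta rings, endothelium intact or removed, recorded with a force transducer. After stabilization, rings were challenged with […] for 10 min and washed in fresh Krebs solution. This was done three times at 30-min intervals. Endothelial status was confirmed by […] relaxation in the last contraction. Rings were then contracted with NA and given quarter-log cumulative concentrations; EC50 derived.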

In experiment [2] the test system is Aorta. Description: Vasorelaxant activity in rat endothelium-intact thoracic aortic ring assessed as inhibition of noradrenaline-induced contraction relative to control. Format: functional. In outline: as §1
Experiment [3] concerns Aorta. Description: Vasorelaxant activity in rat endothelium-denuded thoracic aortic ring assessed as inhibition of noradrenaline-induced contraction relative to control. Format: functional. In outline: as §1
In experiment [4] the test system is Aorta. In words: Vasorelaxant activity in rat endothelium-denuded thoracic aortic ring assessed as inhibition of noradrenaline-induced contraction. Format: functional, tissue-based. In outline: as §1

For `CCOC(=O)c1c(C)[nH]c(=O)c(C#N)c1-c1ccco1`, the EC50 came to 22 µM with Aorta [1] and 31 µM in the experiment on Aorta [4]. The Efficacy is 100% with Aorta [2] and 93% in the experiment on Aorta [3]. Also, in the experiment on Aorta [4], the inhibition entry was “Dose-dependent effect”.

On to `CCOC(=O)c1c(C)[nH]c(=O)c(C#N)c1-c1cccs1`, for which the results for the EC50 with Aorta [1] and with Aorta [4] were 5 µM and 12 µM, respectively. The Efficacy in the experiment with Aorta [2] was determined as 100%; in the experiment on Aorta [3] it was 99%. The inhibition result in the experiment with Aorta [4] is “Dose-dependent effect”.

Take `CCOC(=O)c1c(C)[nH]c(=O)c(C#N)c1-c1ccncc1`: the EC50 in the experiment with Aorta [1] worked out at 270 µM; in the experiment with Aorta [4], 178 µM. Also, the values for the Efficacy in the experiment on Aorta [2] and with Aorta [3] were 85.47% and 86.4%, respectively. Also, the inhibition result in the experiment on Aorta [4] was “Dose-dependent effect”.

Regarding `COC(=O)C1=C(C)NC(C)=C(C(=O)OC)C1c1ccccc1[N+](=O)[O-]` [NIFEDIPINE], in the experiment on Aorta [3], the Efficacy was determined as 97%. Also, in the experiment with Aorta [4], the EC50 turned out to be 0.03 µM.

In the case of `CCOC(=O)c1c(C)[nH]c(=O)c(C#N)c1-c1ccc([N+](=O)[O-])cc1[N+](=O)[O-]`, the EC50 came to 4.4 µM with Aorta [1] and 3.6 µM with Aorta [4]. Further, the Efficacy worked out at 97% with Aorta [2] and 99% in the experiment on Aorta [3]. In the experiment on Aorta [4], the inhibition result is “Dose-dependent effect”.

Consider `C[N+](C)(C)CCOC(N)=O.[Cl-]` [CARBACHOL], for which the EC50 with Aorta [1] was determined as 0.3 µM. Besides, the Efficacy in the experiment with Aorta [2] came out at 74.06%.

Take `CCOC(=O)c1c(C)[nH]c(=O)c(C#N)c1-c1ccc([N+](=O)[O-])cc1`: the EC50 is 7 µM in the experiment with Aorta [1] and 8.2 µM in the experiment on Aorta [4]. Also, the Efficacy was 98% in the experiment on Aorta [2] and 95% in the experiment with Aorta [3]. Also, the inhibition entry in the experiment with Aorta [4] is “Dose-dependent effect”.

On to `CCOC(=O)c1c(C)[nH]c(=O)c(C#N)c1-c1cccc(Cl)c1`, for which the EC50 came out at 85 µM in the experiment with Aorta [1] and 62 µM in the experiment on Aorta [4]. Besides, the values for the Efficacy in the experiment on Aorta [2] and in the experiment with Aorta [3] were 97% and 99%, respectively. Also, in the experiment on Aorta [4], the inhibition entry was “Dose-dependent effect”.
